Like-named read-outs stand apart in the source and are kept apart here.
Columns and labels:
[1] = Lipophilicity by shake-flask method; format: physicochemical; conditions: chloride salts, 1-octanol / 10 mM phosphate buffer pH 7.4
A549 cells = test: Dark cytotoxicity and photocytotoxicity in normoxia, resazurin cell viability; format: cell-based, human
How it was run: (§1)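 Cells adhered 3–5 h at 37°C, then were dosed at 1 nM to 300 μM. After a 13–22 h DLI, light plates received 100 J cm−2 of broadband visible (400–700 nm, 21 mW cm−2), green (523 nm) or red (633 nm, ±2.5 nm, 18 mW cm−2) light. Dark plates stayed incubated. Viability was read by resazurin after 24 h at 37°C. EC50 came from sigmoidal fits; PI = dark EC50/light EC50.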

SK-MEL-28 cells [2] = test: as above; format: cell-based, human
How it was run: as §1

SK-MEL-28 cells [3] = test: Dark cytotoxicity and photocytotoxicity in hypoxia; format: cell-based, human; conditions: hypoxia 1% O2, regardless of light treatment
How it was run: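 Cells were moved to a 1% O2 chamber for 2–3 h after adhesion, then dosed (1 nM to 300 μM). After an 18 h DLI, dissolved O2 was checked by optical probe. Light plates were sealed with low-permeability film and illuminated outside the chamber (~1.5 h). All plates were then held in normoxia (37°C, 5% CO2) for 20–23 h before resazurin read-out. EC50 came from sigmoidal fits; PI = dark/light ratio. Each run was done in triplicate.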

[4] = any light condition (visible, 523 nm, 633 nm; 100 J cm−2), normoxia
[5] = read-out: dark EC50, no light, normoxia

| Substance | log Do/w [1] | EC50 (A549 cells; read-out: visible EC50, visible light 400–700 nm, 100 J cm−2, normoxia) | PI (dark EC50 / visible EC50) (A549 cells; visible light 400–700 nm, 100 J cm−2, normoxia) | drop in activity with green light versus visible light (SK-MEL-28 cells [2]; 523 nm vs visible, normoxia) | PI (dark EC50 / green EC50) (SK-MEL-28 cells [2]; 523 nm, 100 J cm−2, normoxia, representative replicate (repeat 0)) | EC50 (SK-MEL-28 cells [2]; read-out: green EC50, 523 nm, 100 J cm−2, normoxia, representative replicate (repeat 0)) | enhancement in visible photocytotoxicity relative to Ru-1T (SK-MEL-28 cells [2]; visible light, normoxia) | photocytotoxic activity (A549 cells; [4]) | EC50 (A549 cells; [5]) | photocytotoxic activity (SK-MEL-28 cells [2]; [4]) | EC50 (SK-MEL-28 cells [2]; [5]) | photocytotoxic effect (SK-MEL-28 cells [3]) |
| --- | --- | --- | --- | --- | --- | --- | --- | --- | --- | --- | --- | --- |
| rac-[Ru(4,4′-btfmb)2(IP-2T)](Cl)2 [Ru-2T] | positive | 1370 nM | 127 | 3 fold | 91 | 1900 nM | 36 fold | – | – | – | – | – |
| rac-[Ru(4,4′-btfmb)3](Cl)2 [[Ru(4,4′-btfmb)3]^2+, reference compound] | – | – | – | – | – | – | – | inactive | > 300000 nM | inactive | > 300000 nM | no photocytotoxic effect |

Reference: PMC11166183 (Inorganic chemistry, 2024)
